Data: ChEMBL document CHEMBL5344483, “Design and synthesis of novel chloropyridazine hybrids as promising anticancer agents acting by apoptosis induction and PARP-1 inhibition through a molecular hybridization strategy” (RSC Med Chem, 2024)
pIC50: −log10 of the molar value. Calls of active or inactive are those of the source. No cut-off for these calls is given here.

How the values were obtained:
HNO 97 cell line [1] = experiment: Cytotoxicity against human HNO97 cells by SRB assay; type: functional, cell-based
Summary of the method: (§1)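 Cells seeded at 3×10^3 per well and allowed to attach for 24 h. Exposed to […], 12.5, 25 and 50 µg/mL for 48 h, triplicate wells per concentration, with a 1% v/v DMSO vehicle. Fixed in 20% TCA, stained with 0.4% SRB, and OD read at 570 nm. IC50 from sigmoidal dose-response fit of survival fraction (treated/control OD).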

HNO 97 cell line [2] = experiment: Induction of apoptosis in human HNO97 cells assessed as measuring fold increase in caspase-6 protein expression level by sandwiched immunoassay relative to control; type: functional
Summary of the method: (§2)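 Sandwich ELISA on antibody-precoated wells. Sample incubated 1 h at 37 °C, then biotin-conjugated detection antibody 1 h at 37 °C, then avidin-HRP 30 min at 37 °C, with washes between steps. TMB substrate 10–20 min at 37 °C in the dark, stopped with sulphuric acid, read at 450 nm. Duplicate readings, zero-standard subtracted, quantified against a 7-point standard curve.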

NCI-H460 = experiment: Anticancer activity against human NCI-H460 cells assessed as growth inhibition at 100 microg/mL by SRB assay relative to control; type: functional; conditions: read-out: GI
Summary of the method: (§3)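 Cells seeded at 3×10^3 per well and allowed to attach for 24 h. Treated with 100 µg/mL compound for 48 h, triplicate wells, with a 1% v/v DMSO vehicle control. Fixed in 20% TCA, stained with 0.4% SRB, and OD read at 570 nm. Survival fraction is treated OD/control OD.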

A-375 = experiment: Anticancer activity against human A-375 cells assessed as growth inhibition at 100 microg/mL by SRB assay relative to control; type: functional; conditions: read-out: GI; summary of the method: as §3
A549 = experiment: Anticancer activity against human A549 cells assessed as growth inhibition at 100 microg/mL by SRB assay relative to control; type: functional; conditions: read-out: GI; summary of the method: as §3
[3] = target: T1, Poly [ADP-ribose] polymerase 1 (Homo sapiens, UniProt P09874); experiment: Inhibition of human PARP-1 in MDA-MB-231 cells assessed as accumulation of cleaved PARP-1 by immunoblot analysis; type: cell-based
T1 sequence (P09874 whole entry): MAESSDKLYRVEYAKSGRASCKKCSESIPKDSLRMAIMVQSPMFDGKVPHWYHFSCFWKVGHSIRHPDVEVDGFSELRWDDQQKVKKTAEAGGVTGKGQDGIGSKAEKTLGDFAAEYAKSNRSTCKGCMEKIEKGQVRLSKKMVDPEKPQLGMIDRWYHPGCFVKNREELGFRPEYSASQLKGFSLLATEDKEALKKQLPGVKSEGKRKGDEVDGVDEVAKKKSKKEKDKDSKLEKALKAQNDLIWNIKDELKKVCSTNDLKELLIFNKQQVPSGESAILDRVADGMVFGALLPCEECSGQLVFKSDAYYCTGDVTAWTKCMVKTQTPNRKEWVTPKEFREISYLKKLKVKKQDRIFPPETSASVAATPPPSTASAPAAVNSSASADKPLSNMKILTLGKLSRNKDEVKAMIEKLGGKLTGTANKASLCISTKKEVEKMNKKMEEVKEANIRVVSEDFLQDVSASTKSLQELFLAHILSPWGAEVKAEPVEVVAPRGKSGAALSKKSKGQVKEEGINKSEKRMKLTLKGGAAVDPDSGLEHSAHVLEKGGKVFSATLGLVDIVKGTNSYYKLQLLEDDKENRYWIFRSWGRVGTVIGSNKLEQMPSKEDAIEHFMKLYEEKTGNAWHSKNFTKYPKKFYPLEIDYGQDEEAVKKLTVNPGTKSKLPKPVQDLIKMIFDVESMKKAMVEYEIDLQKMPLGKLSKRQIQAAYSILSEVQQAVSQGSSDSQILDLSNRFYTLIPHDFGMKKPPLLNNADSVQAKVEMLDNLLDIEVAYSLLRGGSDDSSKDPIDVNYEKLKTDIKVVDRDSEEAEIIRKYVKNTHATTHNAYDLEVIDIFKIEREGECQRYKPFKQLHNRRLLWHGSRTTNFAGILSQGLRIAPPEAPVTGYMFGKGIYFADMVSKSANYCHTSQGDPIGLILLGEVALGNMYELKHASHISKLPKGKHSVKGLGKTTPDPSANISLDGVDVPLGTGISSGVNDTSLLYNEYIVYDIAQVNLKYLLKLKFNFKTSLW
Summary of the method: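 Drug-treated cells lysed and protein measured by BCA. Lysate (30 µg) separated by SDS-PAGE and transferred to PVDF. Probed with anti-PARP1 primary antibody (1:1000), then HRP-conjugated secondary (1:10,000), with alpha-tubulin as loading probe. Detected by ECL. Blots representative of at least three independent experiments.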

HNO 97 cell line [4] = experiment: Induction of cell cycle arrest in human HNO97 cells assessed as cell population at G0-G1 phase by flow cytometry (reference value: 63.31%); type: functional
HNO 97 cell line [5] = experiment: Induction of apoptosis in human HNO97 cells assessed as measuring fold decrease in CK 18 protein expression level by sandwiched immunoassay relative to control; type: functional; summary of the method: as §2
Huh-7 = experiment: Anticancer activity against human Huh-7 cells assessed as growth inhibition at 100 microg/mL by SRB assay relative to control; type: functional; conditions: read-out: GI; summary of the method: as §3
HNO 97 cell line [6] = experiment: Induction of apoptosis in human HNO97 cells assessed as measuring fold increase in p53 protein expression level by sandwiched immunoassay relative to control; type: functional; summary of the method: as §2
MDA-MB-468 [7] = experiment: Anticancer activity against human MDA-MB-468 cells assessed as growth inhibition at 100 microg/mL by SRB assay relative to control; type: functional; conditions: read-out: GI; summary of the method: as §3
HNO 97 cell line [8] = experiment: Induction of apoptosis in human HNO97 cells assessed as measuring fold increase in caspase-3 protein expression level by sandwiched immunoassay relative to control; type: functional; summary of the method: as §2
HNO 97 cell line [9] = experiment: Induction of cell cycle arrest in human HNO97 cells assessed as cell population at G2-M phase by flow cytometry (reference value: 2.42%); type: functional
HNO 97 cell line [10] = experiment: Induction of apoptosis in human HNO97 cells assessed as measuring fold decrease in Bcl-2 protein expression level by sandwiched immunoassay relative to control; type: functional; summary of the method: as §2
HNO 97 cell line [11] = experiment: Induction of apoptosis in human HNO97 cells assessed as measuring fold increase in Bax protein expression level by sandwiched immunoassay relative to control; type: functional; summary of the method: as §2
HNO 97 cell line [12] = experiment: Induction of cell cycle arrest in human HNO97 cells assessed as cell population at S phase by flow cytometry (reference value: 34.27%); type: functional
[13] = Cytotoxicity against human HSF (VGS) cells assessed as growth inhibition at 100 microg/mL by SRB assay relative to control; type: toxicity, cell-based; conditions: at 100 µg/mL, read-out: GI
MDA-MB-231 = experiment: Antiproliferative activity against human MDA-MB-231 cells assessed as reduction in cell growth by coomassie Brilliant Blue staining based analysis; type: functional
FaDu [14] = experiment: Cytotoxicity against human FaDu cells by SRB assay; type: functional, cell-based; summary of the method: as §1
MDA-MB-468 [15] = experiment: Cytotoxicity against human MDA-MB-468 cells by SRB assay; type: functional, cell-based; summary of the method: as §1
HeLa = experiment: Anticancer activity against human HeLa cells assessed as growth inhibition at 100 microg/mL by SRB assay relative to control; type: functional; conditions: read-out: GI; summary of the method: as §3
HCT-116 = experiment: Anticancer activity against human HCT-116 cells assessed as growth inhibition at 100 microg/mL by SRB assay relative to control; type: functional; conditions: read-out: GI; summary of the method: as §3
HNO 97 cell line [16] = experiment: Anticancer activity against human HNO97 cells assessed as growth inhibition at 100 microg/mL by SRB assay relative to control; type: functional; conditions: read-out: GI; summary of the method: as §3
SK-BR-3 = experiment: Anticancer activity against human SK-BR-3 cells assessed as growth inhibition at 100 microg/mL by SRB assay relative to control; type: functional; conditions: read-out: GI; summary of the method: as §3
FaDu [17] = experiment: Anticancer activity against human FaDu cells assessed as growth inhibition at 100 microg/mL by SRB assay relative to control; type: functional; conditions: read-out: GI; summary of the method: as §3
MCF7 = experiment: Anticancer activity against human MCF7 cells assessed as growth inhibition at 100 microg/mL by SRB assay relative to control; type: functional; conditions: read-out: GI; summary of the method: as §3
[18] = target: T1, Poly [ADP-ribose] polymerase 1; experiment: Inhibition of PARP1 (unknown origin) by ELISA

SMILES | pIC50 (HNO 97 cell line [1]) | fold change (FC) (HNO 97 cell line [2]) | inhibition of growth at 100 µg/mL (NCI-H460) [%] | inhibition of growth at 100 µg/mL (A-375) [%] | inhibition of growth at 100 µg/mL (A549) [%] | inhibition [3] | fold change (FC) (HNO 97 cell line [5]) | inhibition of growth at 100 µg/mL (Huh-7) [%] | inhibition of growth at 100 µg/mL (MDA-MB-468 [7]) [%] | inhibition at 100 microg/mL [13] [%] | Activity (MDA-MB-231) | pIC50 (FaDu [14]) | pIC50 (MDA-MB-468 [15]) | inhibition of growth at 100 µg/mL (HeLa) [%] | inhibition of growth at 100 µg/mL (HCT-116) [%] | inhibition of growth at 100 µg/mL (HNO 97 cell line [16]) [%] | inhibition of growth at 100 µg/mL (SK-BR-3) [%] | inhibition of growth at 100 µg/mL (FaDu [17]) [%] | inhibition of growth at 100 µg/mL (MCF7) [%] | pIC50 [18] | further results
Nc1ccc(C(=O)/C=C/c2ccc(Oc3ccc(Cl)nn3)cc2)cc1 | 4.91 | 9.76 | 61.3 | 56.1 | 66.5 | Active | 0.54 | 73.9 | 95 | 68.1 | Active | 4.57 | 4.94 | 82.3 | 66.9 | 89.1 | 77.5 | 86.7 | 67.9 |  | Activity (HNO 97 cell line [4]): 83.28%; fold change (FC) (HNO 97 cell line [6]): 3.9; fold change (FC) (HNO 97 cell line [8]): 7.55; Activity (HNO 97 cell line [9]): 1.05%; fold change (FC) (HNO 97 cell line [10]): 0.59; fold change (FC) (HNO 97 cell line [11]): 14.9; Activity (HNO 97 cell line [12]): 15.66%
CC(=O)Nc1ccc(C(=O)/C=C/c2ccc(Oc3ccc(Cl)nn3)cc2)cc1 | 4.67 |  | 63.3 | 71.7 | 69.3 | Active |  | 77.5 | 89.7 | 70.2 | Active | 4.51 | 4.09 | 62.9 | 54.5 | 85.5 | 71.3 | 86.5 | 75 |  | 
O=c1[nH]nc2c3c(cccc13)Oc1ccc(CN3CCC(O)CC3)cc1-2 [E-7016] |  |  |  |  |  |  |  |  |  |  |  |  |  |  |  |  |  |  |  | 5.52 | 
COc1cc(O)ccc1C(=O)/C=C/c1ccc(O)cc1 |  |  |  |  |  |  |  |  |  |  |  |  |  |  |  |  |  |  |  | 5.72 | 
CC(=O)Nc1cccc(C(=O)/C=C/c2ccc(Oc3ccc(Cl)nn3)cc2)c1 | 4.89 | 10.49 | 69.6 | 73 | 71.5 | Active | 0.43 | 70.8 | 91.1 | 70 | Active |  | 4.52 | 73.9 | 77.8 | 83.7 | 55.5 | 66.3 | 68.7 |  | fold change (FC) (HNO 97 cell line [6]): 7.01; fold change (FC) (HNO 97 cell line [8]): 9.44; fold change (FC) (HNO 97 cell line [10]): 0.65; fold change (FC) (HNO 97 cell line [11]): 18.26
CC1(COc2ccc(/C=C3/SC(O)=NC3=O)cc2)CCCCC1 |  |  |  |  |  |  |  |  |  |  |  |  |  |  |  |  |  |  |  | 4.60 | 
COC1CCN(C(=O)c2cc(Cc3n[nH]c(=O)c4ccccc34)ccc2F)CC1 [AZD2461] |  |  |  |  |  |  |  |  |  |  |  |  |  |  |  |  |  |  |  | 8.70 | 
O=C(/C=C/c1ccc(Oc2ccc(Cl)nn2)cc1)c1ccc(OCc2ccc(Cl)cc2Cl)cc1 | 4.95 | 9.79 | 52.4 | 70.5 | 65 |  | 0.5 | 67.8 | 84.2 | 50.7 | Active | 4.22 | 4.67 | 55 | 75.1 | 83.3 | 60.9 | 81.6 | 54.4 |  | Activity (HNO 97 cell line [4]): 66.3%; fold change (FC) (HNO 97 cell line [6]): 5.75; fold change (FC) (HNO 97 cell line [8]): 8.7; Activity (HNO 97 cell line [9]): 8.57%; fold change (FC) (HNO 97 cell line [10]): 0.66; fold change (FC) (HNO 97 cell line [11]): 11.54; Activity (HNO 97 cell line [12]): 25.13%
O=C(/C=C/c1ccc(Oc2ccc(Cl)nn2)cc1)c1ccccc1 | 4.77 |  | 55.9 | 29.3 | 66.4 |  |  | 74.8 | 90.5 | 52.2 | Active | 4.75 | 4.58 | 51 | 39 | 85.3 | 70.5 | 80.9 | 63 |  | 
